Experimental data: ChEMBL document CHEMBL4346653, “A2B Adenosine Receptor Antagonists with Picomolar Potency” (J Med Chem, 2019)

Key:
[1] = organism: Homo sapiens; experiment: Selectivity index, ratio of Ki for displacement of [3H]MSX-2 from recombinant human A2A adenosine receptor expressed in CHO cell membranes to Ki for displacement of [3H]PSB-603 from recombinant human A2B adenosine receptor expressed in CHO cell membranes
[2] = molecular target: T1, Adenosine receptor A3 (Homo sapiens) (UniProt P0DMS8); experiment: Displacement of [3H]PSB-11 from recombinant human A3 adenosine receptor expressed in CHO cell membranes at 1 uM measured after 45 mins in presence of adenosine deaminase by liquid scintillation counting method relative to control
T1 sequence (whole entry): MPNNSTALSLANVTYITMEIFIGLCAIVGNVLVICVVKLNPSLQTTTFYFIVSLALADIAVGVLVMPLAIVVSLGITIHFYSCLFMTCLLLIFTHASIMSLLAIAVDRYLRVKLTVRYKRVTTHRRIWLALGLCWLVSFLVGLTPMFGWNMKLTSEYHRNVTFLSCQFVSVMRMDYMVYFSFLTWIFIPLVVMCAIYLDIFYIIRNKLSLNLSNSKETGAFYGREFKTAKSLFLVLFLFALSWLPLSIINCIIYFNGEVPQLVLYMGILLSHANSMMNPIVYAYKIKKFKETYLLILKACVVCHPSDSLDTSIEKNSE
How it was run: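 Single-point competition binding at human AR subtype membranes, each against its own tritiated radioligand. The test compound is given at 1 μM, and the result is reported as percent inhibition of radioligand binding. The radioligand-specific footnotes give n = 3.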

[3] = organism: Mus musculus; experiment: Selectivity ratio of Ki for displacement of [3H]CCPA from recombinant mouse A1 adenosine receptor expressed in CHO cell membranes to Ki for displacement of [3H]PSB-603 from recombinant mouse A2B adenosine receptor expressed in CHO cell membranes
[4] = organism: Mus musculus; experiment: Selectivity ratio of Ki for displacement of [3H]NECA from recombinant mouse A3 adenosine receptor expressed in CHO cell membranes to Ki for displacement of [3H]PSB-603 from recombinant mouse A2B adenosine receptor expressed in CHO cell membranes
[5] = molecular target: T2, Adenosine receptor A1 (Mus musculus) (UniProt Q60612); experiment: Displacement of [3H]CCPA from recombinant mouse A1 adenosine receptor expressed in CHO cell membranes at 1 uM measured after 90 mins in presence of adenosine deaminase by liquid scintillation counting method relative to control
T2 sequence (whole entry): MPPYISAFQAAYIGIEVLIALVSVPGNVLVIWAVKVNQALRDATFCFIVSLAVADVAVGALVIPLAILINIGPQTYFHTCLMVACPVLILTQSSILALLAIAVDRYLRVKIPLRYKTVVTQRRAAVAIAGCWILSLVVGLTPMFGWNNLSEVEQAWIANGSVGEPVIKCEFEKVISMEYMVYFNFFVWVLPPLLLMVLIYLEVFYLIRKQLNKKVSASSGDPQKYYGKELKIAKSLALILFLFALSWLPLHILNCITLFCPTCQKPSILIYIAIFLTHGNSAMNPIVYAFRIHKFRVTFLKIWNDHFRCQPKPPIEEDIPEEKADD

[6] = molecular target: Adenosine receptor A2a (Homo sapiens, UniProt P29274); experiment: Displacement of [3H]MSX-2 from recombinant human A2A adenosine receptor expressed in CHO cell membranes measured after 30 mins in presence of adenosine deaminase by liquid scintillation counting method
Chain of Adenosine receptor A2a (P29274 whole entry): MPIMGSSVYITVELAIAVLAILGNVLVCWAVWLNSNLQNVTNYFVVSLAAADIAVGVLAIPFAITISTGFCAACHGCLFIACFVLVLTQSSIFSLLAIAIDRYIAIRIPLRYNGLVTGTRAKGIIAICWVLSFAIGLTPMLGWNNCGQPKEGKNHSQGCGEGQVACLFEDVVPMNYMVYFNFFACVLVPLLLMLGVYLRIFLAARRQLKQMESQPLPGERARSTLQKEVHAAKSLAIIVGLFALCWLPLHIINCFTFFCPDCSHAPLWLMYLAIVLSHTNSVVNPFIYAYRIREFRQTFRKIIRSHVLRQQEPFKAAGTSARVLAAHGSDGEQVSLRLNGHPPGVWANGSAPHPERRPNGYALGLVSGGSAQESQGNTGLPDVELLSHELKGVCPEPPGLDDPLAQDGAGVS
How it was run: (§1)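 Competition binding on membranes of cells recombinantly expressing the human receptor (CHO or HEK cells), with tritiated radioligand per subtype: [3H]PSB-603 for A2B, [3H]MSX-2 for A2A, [3H]CCPA for A1, [3H]PSB-11 for A3. Ki ± SEM from n = 3, some from extrapolated curves. Weak binders are reported as % inhibition of radioligand binding at 1 μM.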

[7] = organism: Homo sapiens; experiment: Selectivity index, ratio of Ki for displacement of [3H]PSB-11 from recombinant human A3 adenosine receptor expressed in CHO cell membranes to Ki for displacement of [3H]PSB-603 from recombinant human A2B adenosine receptor expressed in CHO cell membranes
[8] = molecular target: T3, Adenosine receptor A2b (Mus musculus, UniProt Q60614); experiment: Displacement of [3H]PSB-603 from recombinant mouse A2B adenosine receptor expressed in CHO cell membranes measured after 75 mins in presence of adenosine deaminase by liquid scintillation counting method
T3 sequence (Q60614 whole entry): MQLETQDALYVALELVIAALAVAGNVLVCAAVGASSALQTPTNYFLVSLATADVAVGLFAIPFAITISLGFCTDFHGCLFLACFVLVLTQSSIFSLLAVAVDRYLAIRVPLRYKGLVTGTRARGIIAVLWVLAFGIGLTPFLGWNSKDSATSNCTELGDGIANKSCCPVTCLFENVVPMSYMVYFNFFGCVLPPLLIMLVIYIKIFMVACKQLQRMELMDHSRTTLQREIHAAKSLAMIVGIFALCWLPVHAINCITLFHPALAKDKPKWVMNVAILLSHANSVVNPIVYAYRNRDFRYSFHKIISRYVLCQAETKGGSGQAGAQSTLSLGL

[9] = molecular target: T4, Adenosine receptor A2b (Homo sapiens, UniProt P29275); experiment: Displacement of [3H]PSB-603 from recombinant human A2B adenosine receptor expressed in CHO cell membranes measured after 75 mins in presence of adenosine deaminase by liquid scintillation counting method; how it was run: as §1
T4 sequence (P29275 whole entry): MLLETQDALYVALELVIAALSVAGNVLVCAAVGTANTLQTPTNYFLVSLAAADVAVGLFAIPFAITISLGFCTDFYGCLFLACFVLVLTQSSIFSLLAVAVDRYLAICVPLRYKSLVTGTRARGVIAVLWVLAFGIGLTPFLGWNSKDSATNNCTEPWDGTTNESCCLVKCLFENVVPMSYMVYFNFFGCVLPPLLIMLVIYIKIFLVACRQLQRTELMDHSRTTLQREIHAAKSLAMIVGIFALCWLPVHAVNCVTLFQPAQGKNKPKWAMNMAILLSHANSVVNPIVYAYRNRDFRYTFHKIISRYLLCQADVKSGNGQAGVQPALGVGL

[10] = Selectivity ratio of Ki for displacement of [3H]PSB-603 from recombinant mouse A2B adenosine receptor expressed in CHO cell membranes to Ki for displacement of [3H]PSB-603 from recombinant human A2B adenosine receptor expressed in CHO cell membranes

Compound: CCCn1c(=O)[nH]c2nc(-c3ccc(S(=O)(=O)N4CCN(c5ccc(Br)cc5)CC4)cc3)[nH]c2c1=O
- Ratio Ki [1]: > 12000
- inhibition [2]: 29%
- Ratio Ki [3]: > 7630
- Ratio Ki [4]: > 7630
- inhibition [5]: 29%
- Ki [6]: > 1000 nM
- Ratio Ki [7]: > 12000
- Ki [8]: 0.131 nM
- Ki [9]: 0.0835 nM

Compound: CCCn1c(=O)c2[nH]c(-c3ccc(S(=O)(=O)N4CCN(c5ccc(Cl)cc5)CC4)cc3)nc2n(C)c1=O
- Ratio Ki [1]: > 520
- inhibition [2]: 39%
- Ratio Ki [4]: 180
- Ki [6]: > 1000 nM
- Ratio Ki [7]: > 520
- Ratio Ki [10]: 1.5 to 6
- Ki [8]: 8.34 nM
- Ki [9]: 1.91 nM

Compound: CCCn1c(=O)[nH]c2nc(-c3ccc(S(=O)(=O)N4CCN(c5cccc(F)c5)CC4)cc3)[nH]c2c1=O
- Ratio Ki [1]: > 1580
- inhibition [2]: 44%
- Ratio Ki [3]: > 320
- inhibition [5]: 46%
- Ki [6]: > 1000 nM
- Ratio Ki [7]: > 1580
- Ratio Ki [10]: 1.5 to 6
- Ki [8]: 0.926 nM
- Ki [9]: 0.632 nM
